Measurements from ChEMBL document CHEMBL3112554, “Discovery of simplified N²-substituted pyrazolo[3,4-d]pyrimidine derivatives as novel adenosine receptor antagonists: efficient synthetic approaches, biological evaluations and molecular docking studies” (Bioorg Med Chem, 2014).

Tests used:
[1] = biological target: T1, Adenosine receptor A3 (Homo sapiens, UniProt P0DMS8); assay: Displacement of [3H]-HEMADO from human adenosine A3 receptor expressed in CHO cells after 3 hrs by topcount scintillation counting analysis; format: cell-based
T1 sequence (P0DMS8 whole entry): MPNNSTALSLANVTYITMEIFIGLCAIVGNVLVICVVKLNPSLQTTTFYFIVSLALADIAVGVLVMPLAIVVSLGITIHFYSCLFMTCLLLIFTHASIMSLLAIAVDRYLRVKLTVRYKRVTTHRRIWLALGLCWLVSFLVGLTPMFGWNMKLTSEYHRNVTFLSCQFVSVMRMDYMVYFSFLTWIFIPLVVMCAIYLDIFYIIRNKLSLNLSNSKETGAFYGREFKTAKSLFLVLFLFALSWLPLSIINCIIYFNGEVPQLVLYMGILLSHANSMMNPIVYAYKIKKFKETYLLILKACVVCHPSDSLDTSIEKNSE
Outline: (§1)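 Radioligand binding to membranes from CHO cells expressing the human receptor, run for 3 h at room temperature. Radioligands were [3H]CCPA for hA1, [3H]NECA for hA2A and [3H]HEMADO for hA3. Nonspecific binding was defined with 1 mM theophylline (hA1) or 100 µM R-PIA (hA2A, hA3). Bound ligand was separated by GF/B filtration and counted. Ki came from nonlinear fitting of competition curves using Cheng-Prusoff, as geometric means of n = 3–6 with 95% CI.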

[2] = biological target: T2, Adenosine receptor A2b (Homo sapiens, UniProt P29275); assay: Antagonist activity at human adenosine A2B receptor expressed in CHO cells assessed as inhibition of NECA-induced adenylyl cyclase activity after 20 mins in presence of [alpha-32P]ATP; format: functional, cell-based
T2 sequence (P29275 whole entry): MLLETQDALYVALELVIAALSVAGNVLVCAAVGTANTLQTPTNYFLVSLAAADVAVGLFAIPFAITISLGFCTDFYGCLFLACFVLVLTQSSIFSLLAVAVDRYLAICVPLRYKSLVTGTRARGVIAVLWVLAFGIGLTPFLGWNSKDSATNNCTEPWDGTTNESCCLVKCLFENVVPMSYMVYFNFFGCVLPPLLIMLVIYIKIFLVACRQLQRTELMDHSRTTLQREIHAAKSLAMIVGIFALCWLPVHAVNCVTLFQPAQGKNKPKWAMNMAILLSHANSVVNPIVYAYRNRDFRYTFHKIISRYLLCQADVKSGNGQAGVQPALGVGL
Outline: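 Membranes from CHO cells transfected with the human A2B receptor were incubated for 20 min with 100 nM NECA, 150,000 cpm [α-32P]ATP and test compound at several concentrations. The incubation mixture contained no EGTA and no NaCl. Ki was derived from concentration-dependent inhibition of NECA-stimulated adenylyl cyclase activity (n = 3–6).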

[3] = biological target: Adenosine receptors; A1 & A3 (Homo sapiens) (UniProt P30542+P0DMS8); assay: Selectivity ratio of Ki for human adenosine A1 receptor to Ki for human adenosine A3 receptor
Outline: (§2)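 Ratios of Ki values from displacement assays in CHO cells (3 h, room temperature). The hA1 Ki ([3H]CCPA) or the hA2A Ki ([3H]NECA) was divided by the hA3 Ki ([3H]HEMADO). Each Ki is a geometric mean of n = 3–6.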

[4] = organism: Homo sapiens; assay: Selectivity ratio of Ki for human adenosine A2A receptor to Ki for human adenosine A3 receptor; outline: as §2
[5] = biological target: Adenosine receptor A2a (Homo sapiens, UniProt P29274); assay: Displacement of [3H]-NECA from human adenosine A2A receptor expressed in CHO cells after 3 hrs by topcount scintillation counting analysis; format: cell-based; outline: as §1
Adenosine receptor A2a, sequence (P29274 whole entry): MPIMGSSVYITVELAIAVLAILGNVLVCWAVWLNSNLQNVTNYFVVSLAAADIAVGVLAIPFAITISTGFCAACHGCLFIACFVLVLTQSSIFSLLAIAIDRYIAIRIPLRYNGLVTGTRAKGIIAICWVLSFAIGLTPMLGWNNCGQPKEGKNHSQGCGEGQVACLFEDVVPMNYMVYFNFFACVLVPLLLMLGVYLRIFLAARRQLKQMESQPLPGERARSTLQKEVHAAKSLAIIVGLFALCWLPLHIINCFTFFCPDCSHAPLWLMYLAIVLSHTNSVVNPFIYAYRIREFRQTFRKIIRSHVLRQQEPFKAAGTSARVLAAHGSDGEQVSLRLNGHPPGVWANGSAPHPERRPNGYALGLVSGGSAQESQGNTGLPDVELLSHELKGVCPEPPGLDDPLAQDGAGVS

[6] = biological target: T3, Adenosine receptor A1 (Homo sapiens, UniProt P30542); assay: Displacement of [3H]-CCPA from human adenosine A1 receptor expressed in CHO cells after 3 hrs by topcount scintillation counting analysis; format: cell-based; outline: as §1
T3 sequence (P30542 whole entry): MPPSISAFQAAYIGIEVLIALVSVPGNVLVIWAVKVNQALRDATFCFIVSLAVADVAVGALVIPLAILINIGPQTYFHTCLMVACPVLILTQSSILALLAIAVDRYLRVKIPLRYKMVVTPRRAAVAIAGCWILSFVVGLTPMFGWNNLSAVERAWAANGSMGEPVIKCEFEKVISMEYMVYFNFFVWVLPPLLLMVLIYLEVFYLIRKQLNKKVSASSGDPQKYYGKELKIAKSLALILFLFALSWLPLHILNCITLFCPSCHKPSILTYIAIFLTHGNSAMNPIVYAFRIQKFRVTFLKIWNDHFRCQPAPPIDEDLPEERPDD

[7] = organism: Homo sapiens; assay: Selectivity ratio of Ki for human adenosine A3 receptor to Ki for human adenosine A2A receptor
[8] = organism: Homo sapiens; assay: Selectivity ratio of Ki for human adenosine A1 receptor to Ki for human adenosine A2A receptor

Row | SMILES | Ki [1] | Ki [2] | Ratio Ki [3] | Ratio Ki [4] | Ki [5] | Ki [6] | Ratio Ki [7] | Ratio Ki [8]
1 | Cn1cc2c(Cl)nc(NC(=O)c3ccccc3)nc2n1 | 23.6 µM | > 20 µM | > 4.2 | 1 | 24.2 µM | > 100 µM |  | 
2 | CC(C)n1cc2c(Cl)nc(NC(=O)c3ccccc3)nc2n1 | 12.8 µM | > 20 µM | 1.5 | 0.3 | 4.6 µM | 19.6 µM |  | 
3 | Cn1cc2c(Cl)nc(NC(=O)c3ccc(C(F)(F)F)cc3)nc2n1 | 33.5 µM | > 20 µM | > 2.9 | 0.7 | 25.6 µM | > 100 µM |  | 
4 | CC(C)n1cc2c(Cl)nc(NC(=O)c3ccc(F)cc3)nc2n1 | > 60 µM | > 20 µM |  | > 0.02 | 1.6 µM | 3.4 µM | > 37 | 
5 | Nc1nc(Cl)c2cn(CCc3ccccc3)nc2n1 | > 100 µM | > 20 µM |  | > 0.03 | 3.7 µM | 4.3 µM |  | 
6 | CC(C)n1cc2c(Cl)nc(N)nc2n1 | > 100 µM | > 10 µM |  | 0.03 | 3.3 µM | 9 µM |  | 
7 | Cc1ccc(C(=O)Nc2nc(Cl)c3cn(C(C)C)nc3n2)cc1 | > 100 µM | > 20 µM |  | 0.01 | 1.1 µM | 4.1 µM | 91 | 
8 | O=C(Nc1nc(Cl)c2cn(CCc3ccccc3)nc2n1)c1ccc(F)cc1 | > 100 µM | > 20 µM | 0.02 | 0.02 | 2.06 µM | 2.7 µM | > 50 | 
9 | CC(C)n1cc2c(Cl)nc(NC(=O)Cc3ccccc3)nc2n1 | 27.1 µM | > 10 µM | 0.07 | 0.17 | 4.7 µM | 1.9 µM |  | 
10 | Cc1ccc(C(=O)Nc2nc(Cl)c3cn(C)nc3n2)cc1 | 13.5 µM | > 20 µM | > 7.4 | 0.8 | 12 µM | > 100 µM |  | 
11 | Cn1cc2c(Cl)nc(NC(=O)c3ccc(F)cc3)nc2n1 | 31.9 µM | > 20 µM | > 3.1 | 0.6 | 20.5 µM | > 100 µM |  | 
12 | Cn1cc2c(Cl)nc(N)nc2n1 | > 100 µM | > 20 µM |  | > 0.09 | 9.1 µM | 29.7 µM |  | 
13 | CC(C)(C)Cn1cc2c(Cl)nc(N)nc2n1 | > 60 µM | > 10 µM |  | > 0.6 | 4.1 µM | 12 µM |  | 
14 | O=C(Cc1ccccc1)Nc1nc(Cl)c2cn(CCc3ccccc3)nc2n1 | 11.4 µM | > 20 µM | 0.5 | 0.7 | 8.6 µM | 6.5 µM |  | 
15 | CC(C)(C)Cn1cc2c(Cl)nc(NC(=O)c3ccccc3)nc2n1 | 30.3 µM | ≥ 10 µM | 0.3 | 0.1 | 3.5 µM | 11 µM |  | 

Stronger by Ki [1], values ahead:

Row | Ki [1] | Ki [2] | Ratio Ki [3] | Ratio Ki [4] | Ki [5] | Ki [6] | Ratio Ki [7] | Ratio Ki [8] | SMILES
16 | 10.9 µM | > 20 µM | 2.9 | 2.1 | 23.6 µM | 31.9 µM |  |  | CC(C)(C)Cn1cc2c(Cl)nc(NC(=O)Cc3ccccc3)nc2n1
17 | 10.3 µM | > 20 µM | 1.3 | 0.2 | 2.7 µM | 13.8 µM |  |  | CC(C)n1cc2c(Cl)nc(NC(=O)c3ccc(C(F)(F)F)cc3)nc2n1
18 | 8.6 µM | > 20 µM | 0.4 | 0.3 | 3.1 µM | 3.8 µM |  |  | O=C(Nc1nc(Cl)c2cn(CCc3ccccc3)nc2n1)c1ccccc1
19 | 7.1 µM | > 20 µM | > 8.4 | 2.4 | 17.5 µM | > 60 µM |  |  | Cn1cc2c(Cl)nc(N(C(=O)c3ccccc3)C(=O)c3ccccc3)nc2n1
20 | 6.7 µM | > 20 µM | 1.1 | 0.1 | 0.8 µM | 7.9 µM | 8 | 9.9 | CC(C)n1cc2c(Cl)nc(N(C(=O)c3ccccc3)C(=O)c3ccccc3)nc2n1
21 | 6.6 µM | > 20 µM | > 15 | > 15 | > 100 µM | > 100 µM |  |  | CC(C)(C)Cn1cc2c(Cl)nc(NC(=O)c3ccc(C(F)(F)F)cc3)nc2n1
22 | 6.6 µM | > 20 µM | 2.4 | 4.5 | 29.9 µM | 16.3 µM |  |  | Cn1cc2c(Cl)nc(NC(=O)Cc3ccccc3)nc2n1
23 | 6.5 µM | > 20 µM | > 15.3 | > 15.3 | > 100 µM | > 100 µM |  |  | CC(C)(C)Cn1cc2c(Cl)nc(N(C(=O)c3ccccc3)C(=O)c3ccccc3)nc2n1
24 | 5.9 µM | > 10 µM | 2.7 | 0.3 | 2.2 µM | 16.5 µM |  |  | CC(C)(C)Cn1cc2c(Cl)nc(NC(=O)c3ccc(F)cc3)nc2n1
25 | 5 µM | > 10 µM | 2.2 | 0.4 | 2.1 µM | 11.1 µM |  |  | Cc1ccc(C(=O)Nc2nc(Cl)c3cn(CC(C)(C)C)nc3n2)cc1
26 | 2.9 µM | > 20 µM | > 34.5 | 2 | 5.4 µM | > 100 µM |  |  | O=C(c1ccccc1)N(C(=O)c1ccccc1)c1nc(Cl)c2cn(CCc3ccccc3)nc2n1
27 | 2.8 µM | > 20 µM | > 21.4 | 5.8 | 16.4 µM | > 60 µM |  |  | O=C(Nc1nc(Cl)c2cn(CCc3ccccc3)nc2n1)c1ccc(C(F)(F)F)cc1
28 | 1.5 µM | > 20 µM | 7.2 | 6.6 | 9.9 µM | 10.8 µM |  |  | Cc1ccc(C(=O)Nc2nc(Cl)c3cn(CCc4ccccc4)nc3n2)cc1
29 | 1.3 µM | > 20 µM | > 77 | > 77 | > 100 µM | > 100 µM |  |  | CCOC(=O)c1nc(NC(=O)c2ccc(C(F)(F)F)cc2)nc2nn(CC(C)(C)C)cc12
30 | 0.9 µM | > 20 µM | > 111 | > 111 | > 100 µM | > 100 µM |  |  | CCOC(=O)c1nc(NC(=O)c2ccc(C)cc2)nc2nn(CC(C)(C)C)cc12
